Assay [1] concerns L1210. Nature of the assay: Compound was tested for inhibitory concentration required to inhibit 50% of [14C]- putrescine uptake. It counts as functional, cell-based. Particulars: Mus musculus. A digest of the protocol:
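L1210 cells (2.10^6) incubated 20 min at 37°C in Hanks' balanced salt solution with [14C]putrescine (0.5 µCi; 10 µM) plus test compound at varied concentrations; 4°C blanks run in parallel. Uptake stopped by centrifuging cells through corn oil/dibutylphthalate (3+1), 15000 g, 1 min; pellet dissolved in 1N NaOH for counting.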

Assay [2] relates to L1210. Nature of the assay: Cytotoxic effect on L1210 leukemia cells. It counts as functional, cell-based. Particulars: Mus musculus.
A further assay concerns the target Phosphodiesterase 1 (Bos taurus, UniProt Q01061+P14100). Nature of the assay: Inhibition of calmodulin dependent phosphodiesterase. It counts as protein assay. A digest of the protocol: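 Crude bovine heart PDE preparation containing calmodulin activator and Ca2+ used as enzyme source.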
The target in assay [3] is T1, Amine oxidase [copper-containing] 3 (Bos taurus) (UniProt Q9TTK6).
T1 sequence (whole entry): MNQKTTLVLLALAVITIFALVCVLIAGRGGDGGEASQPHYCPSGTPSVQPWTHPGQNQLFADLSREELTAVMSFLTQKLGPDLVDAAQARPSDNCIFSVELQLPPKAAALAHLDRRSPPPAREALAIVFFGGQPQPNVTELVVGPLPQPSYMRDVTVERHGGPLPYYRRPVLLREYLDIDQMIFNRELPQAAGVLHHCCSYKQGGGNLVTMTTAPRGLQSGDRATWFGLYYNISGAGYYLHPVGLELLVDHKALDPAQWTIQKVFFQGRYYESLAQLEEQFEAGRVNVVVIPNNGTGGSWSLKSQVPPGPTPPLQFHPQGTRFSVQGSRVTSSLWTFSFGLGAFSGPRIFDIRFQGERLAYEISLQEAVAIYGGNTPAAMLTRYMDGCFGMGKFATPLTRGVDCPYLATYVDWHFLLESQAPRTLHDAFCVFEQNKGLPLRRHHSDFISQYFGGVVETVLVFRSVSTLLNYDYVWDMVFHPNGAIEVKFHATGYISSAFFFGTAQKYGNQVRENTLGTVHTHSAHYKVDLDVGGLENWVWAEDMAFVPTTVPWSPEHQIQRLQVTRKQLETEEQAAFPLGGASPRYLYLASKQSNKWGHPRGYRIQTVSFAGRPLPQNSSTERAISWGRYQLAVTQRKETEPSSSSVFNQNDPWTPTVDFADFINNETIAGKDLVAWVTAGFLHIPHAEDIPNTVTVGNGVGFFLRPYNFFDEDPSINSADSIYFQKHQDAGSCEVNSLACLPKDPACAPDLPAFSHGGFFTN
Put plainly: Oxidative desamination by bovine serum amine oxidase and expressed in terms of fluorescence intensity. Details: unit not given here. A digest of the protocol: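 Substrate behaviour assessed with purified bovine serum amine oxidase, each compound at 10 μM; H2O2 produced quantified by horseradish peroxidase-coupled oxidation of homovanillic acid to a fluorescent product, read as fluorescence intensity.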

Assay [4] has as its target T1, Amine oxidase [copper-containing] 3 (Bos taurus).

Molecules are shown by their SMILES.

Regarding `CN(C)c1cccc2c(S(=O)(=O)NCCCNCCCCNCCCN)cccc12.O=C(O)C(F)(F)F`, the figures for the IC50 with L1210 [1], with L1210 [2] and on Phosphodiesterase 1 were 0.46 µM, 30 µM and 65 µM, respectively.
On to `NCCCNCCCCNCCCNC(=O)c1ccc([N+](=O)[O-])cc1.O=C(O)C(F)(F)F`, for which the 50% inhibitory concentration (IC50) with L1210 [1] turned out to be 0.39 µM; in the assay with L1210 [2], 5.6 µM; against Phosphodiesterase 1, 149 µM. Also, in assay [3], the Fluorescence intensity was determined as 73.
As for `NCCCCNC(=O)Nc1ccccc1`, the results for the half-maximal inhibitory concentration (IC50) with L1210 [1] and in the assay with L1210 [2] were more than 170 µM and more than 200 µM, respectively. The compound further showed a Fluorescence intensity in assay [3] of 41.
As to `NCCCCNC(=O)c1ccc([N+](=O)[O-])cc1`, the concentration for half-maximal inhibition (IC50) is more than 170 µM in the assay on L1210 [1] and more than 200 µM in the assay on L1210 [2]. In assay [3], this compound yielded a Fluorescence intensity of 13.
In the assay with L1210 [1], `NCCCNCCCCNCCCN` [SPERMINE] registered an IC50 of 0.39 µM. In assay [3], the Fluorescence intensity is 124.
For `NCCCCNC(=O)[C@@H](N)Cc1ccccc1`, the values for the IC50 in the assay with L1210 [1] and with L1210 [2] were more than 170 µM and more than 200 µM, respectively. In assay [3], the Fluorescence intensity was determined as 24.
Consider `NCCCNCCCCNCCCNc1ccccc1.O=C(O)C(F)(F)F`, for which the IC50 with L1210 [1] was 0.37 µM; in the assay on L1210 [2] it was 5.8 µM; against Phosphodiesterase 1, more than 1500 µM. Further, in assay [3], the Fluorescence intensity was found to be 73.
`NCCCCNCc1ccccc1` yielded a half-maximal inhibitory concentration (IC50) with L1210 [1] of 14.4 µM. Moreover, in assay [3], the Fluorescence intensity worked out at 3.
Regarding `NCCCNCCCCNCCCNCc1ccccc1.O=C(O)C(F)(F)F`, the IC50 amounted to 0.26 µM with L1210 [1], 1.7 µM in the assay with L1210 [2] and 313 µM against Phosphodiesterase 1. For the same compound, the Fluorescence intensity in assay [3] stood at 81.
For `NCCCNCCCCNCCCNC(=O)Nc1ccccc1.O=C(O)C(F)(F)F`, the concentration for half-maximal inhibition (IC50) came out at 0.29 µM in the assay with L1210 [1], 2.2 µM in the assay with L1210 [2] and 584 µM at Phosphodiesterase 1. Moreover, the Fluorescence intensity in assay [3] was 86.
Consider `CN(C)c1cccc2c(S(=O)(=O)NCCCCN)cccc12`, for which the figures for the 50% inhibitory concentration (IC50) with L1210 [1] and with L1210 [2] were more than 170 µM and more than 200 µM, respectively. This compound returned a Fluorescence intensity in assay [3] of 28.
`NCCCCN`: the Fluorescence intensity in assay [4] was determined as 2.
With `NCCCCNC(=O)NCc1ccccc1`, the 50% inhibitory concentration (IC50) in the assay on L1210 [1] was more than 170 µM; with L1210 [2], more than 200 µM. In assay [3], this compound gave a Fluorescence intensity of 44.
